Data from ChEMBL document CHEMBL4346670, “Discovery of Novel Janus Kinase (JAK) and Histone Deacetylase (HDAC) Dual Inhibitors for the Treatment of Hematological Malignancies” (J Med Chem, 2019).
Active and inactive are the calls of the source. No cut-off for these calls is given here.

How the values were obtained:
[1] = biological target: Histone deacetylase; assay: Inhibition of HDAC in human HeLa nuclear extract using Boc-Lys(acetyl)-AMC as substrate preincubated for 5 mins followed by substrate addition and measured after 30 mins by fluorescence assay; assay type: cell-based
[2] = biological target: T1, Histone deacetylase 2 (Homo sapiens, UniProt Q92769); conditions: A549, at 80 to 400 nM
T1 sequence (Q92769 whole entry): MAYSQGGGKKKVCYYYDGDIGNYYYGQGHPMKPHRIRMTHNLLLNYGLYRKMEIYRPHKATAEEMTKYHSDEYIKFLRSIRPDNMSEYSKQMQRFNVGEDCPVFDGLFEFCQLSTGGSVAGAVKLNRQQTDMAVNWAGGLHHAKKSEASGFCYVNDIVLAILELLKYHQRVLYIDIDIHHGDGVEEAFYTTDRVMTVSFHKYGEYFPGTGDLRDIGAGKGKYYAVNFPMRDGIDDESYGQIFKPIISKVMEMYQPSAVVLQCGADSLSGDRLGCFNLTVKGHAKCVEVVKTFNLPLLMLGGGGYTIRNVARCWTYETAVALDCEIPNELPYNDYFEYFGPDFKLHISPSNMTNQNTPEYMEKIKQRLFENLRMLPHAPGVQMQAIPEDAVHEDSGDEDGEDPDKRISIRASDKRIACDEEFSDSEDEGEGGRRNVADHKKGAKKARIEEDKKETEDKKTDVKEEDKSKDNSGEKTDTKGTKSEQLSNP

[3] = tested on: Jurkat; assay: Antiproliferative activity against human Jurkat cells assessed as reduction in cell viability after 48 hrs by MTT assay; assay type: functional, cell-based
[4] = biological target: T2, Histone deacetylase 8 (Homo sapiens, UniProt Q9BY41); assay: Inhibition of HDAC8 (unknown origin) using Boc-Lys(trifluoroacetyl)-AMC as substrate preincubated for 5 mins followed by substrate addition and measured after 30 mins by fluorescence assay
T2 sequence (Q9BY41 whole entry): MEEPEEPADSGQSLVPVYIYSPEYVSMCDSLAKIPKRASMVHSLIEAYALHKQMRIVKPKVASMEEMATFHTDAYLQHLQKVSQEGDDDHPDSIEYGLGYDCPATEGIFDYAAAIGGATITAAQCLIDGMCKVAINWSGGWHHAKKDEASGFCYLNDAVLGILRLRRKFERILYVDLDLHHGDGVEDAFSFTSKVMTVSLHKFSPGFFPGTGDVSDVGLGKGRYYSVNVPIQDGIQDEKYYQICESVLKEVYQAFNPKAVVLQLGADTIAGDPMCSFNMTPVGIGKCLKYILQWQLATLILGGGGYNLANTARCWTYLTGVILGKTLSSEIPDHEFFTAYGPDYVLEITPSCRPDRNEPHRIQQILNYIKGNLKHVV

[5] = biological target: T1, Histone deacetylase 2; assay: Inhibition of HDAC2 (unknown origin) using Boc-Lys(acetyl)-AMC as substrate preincubated for 5 mins followed by substrate addition and measured after 30 mins by fluorescence assay
[6] = tested on: K562; assay: Antiproliferative activity against human K562 cells assessed as reduction in cell viability after 48 hrs by MTT assay; assay type: functional, cell-based; conditions: K562, 48 h
[7] = tested on: HEL; assay: Antiproliferative activity against HEL cells harboring JAK2 V617F mutant assessed as reduction in cell viability after 48 hrs by MTT assay; assay type: functional, cell-based; conditions: Homo sapiens
[8] = biological target: T3, Protein deacetylase HDAC6 (Homo sapiens, UniProt Q9UBN7); assay: Inhibition of HDAC6 (unknown origin) using Boc-Lys(acetyl)-AMC as substrate preincubated for 5 mins followed by substrate addition and measured after 30 mins by fluorescence assay
T3 sequence (Q9UBN7 whole entry): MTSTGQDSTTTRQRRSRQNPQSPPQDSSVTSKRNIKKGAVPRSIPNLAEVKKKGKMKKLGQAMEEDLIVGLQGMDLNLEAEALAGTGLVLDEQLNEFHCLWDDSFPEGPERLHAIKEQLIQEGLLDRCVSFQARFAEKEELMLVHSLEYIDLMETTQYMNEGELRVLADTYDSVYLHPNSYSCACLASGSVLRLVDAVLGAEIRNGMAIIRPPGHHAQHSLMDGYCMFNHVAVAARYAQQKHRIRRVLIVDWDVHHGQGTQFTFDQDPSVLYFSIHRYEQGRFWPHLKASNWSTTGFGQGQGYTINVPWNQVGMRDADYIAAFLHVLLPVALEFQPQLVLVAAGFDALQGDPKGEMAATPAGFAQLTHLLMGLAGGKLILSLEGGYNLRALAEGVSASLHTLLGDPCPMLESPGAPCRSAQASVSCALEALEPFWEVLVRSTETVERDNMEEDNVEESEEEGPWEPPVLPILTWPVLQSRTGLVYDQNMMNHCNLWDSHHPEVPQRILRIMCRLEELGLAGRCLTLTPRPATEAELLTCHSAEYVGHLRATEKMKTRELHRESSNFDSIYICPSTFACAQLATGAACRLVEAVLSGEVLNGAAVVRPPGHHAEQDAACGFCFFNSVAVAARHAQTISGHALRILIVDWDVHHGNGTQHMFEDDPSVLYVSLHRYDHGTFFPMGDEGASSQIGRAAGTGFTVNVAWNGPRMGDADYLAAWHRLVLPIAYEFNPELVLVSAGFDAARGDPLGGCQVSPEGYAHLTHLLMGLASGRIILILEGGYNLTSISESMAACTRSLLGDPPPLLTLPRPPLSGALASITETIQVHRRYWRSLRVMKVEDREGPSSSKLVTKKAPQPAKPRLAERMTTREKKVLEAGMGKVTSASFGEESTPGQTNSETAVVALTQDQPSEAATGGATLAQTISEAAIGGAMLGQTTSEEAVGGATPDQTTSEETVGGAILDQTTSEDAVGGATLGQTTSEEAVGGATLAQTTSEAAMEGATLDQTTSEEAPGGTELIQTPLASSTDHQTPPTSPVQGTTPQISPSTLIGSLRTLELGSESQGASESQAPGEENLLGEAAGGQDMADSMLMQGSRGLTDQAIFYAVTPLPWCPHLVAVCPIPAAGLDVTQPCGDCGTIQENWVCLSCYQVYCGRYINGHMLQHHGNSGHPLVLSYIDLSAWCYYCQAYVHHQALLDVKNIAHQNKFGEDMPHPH

[9] = tested on: MOLT-4; assay: Antiproliferative activity against human MOLT4 cells assessed as reduction in cell viability after 48 hrs by MTT assay; assay type: functional, cell-based; conditions: MOLT-4, 48 h
How it was run: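 Cells kept in RPMI1640 with 10% FBS at 37 °C, 5% CO2. Seeded and grown for 12 h, then exposed to a range of compound concentrations for 48 h. 0.5% MTT added for 4 h, formazan dissolved in DMSO, absorbance read at 570 nm.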

[10] = biological target: Tyrosine-protein kinase JAK2 (Homo sapiens, UniProt O60674); assay: Inhibition of recombinant human JAK2 using Ulight-CAGAGAIETDKEYYTVKD as substrate measured after 60 mins by LANCE assay
Chain of Tyrosine-protein kinase JAK2 (O60674 whole entry): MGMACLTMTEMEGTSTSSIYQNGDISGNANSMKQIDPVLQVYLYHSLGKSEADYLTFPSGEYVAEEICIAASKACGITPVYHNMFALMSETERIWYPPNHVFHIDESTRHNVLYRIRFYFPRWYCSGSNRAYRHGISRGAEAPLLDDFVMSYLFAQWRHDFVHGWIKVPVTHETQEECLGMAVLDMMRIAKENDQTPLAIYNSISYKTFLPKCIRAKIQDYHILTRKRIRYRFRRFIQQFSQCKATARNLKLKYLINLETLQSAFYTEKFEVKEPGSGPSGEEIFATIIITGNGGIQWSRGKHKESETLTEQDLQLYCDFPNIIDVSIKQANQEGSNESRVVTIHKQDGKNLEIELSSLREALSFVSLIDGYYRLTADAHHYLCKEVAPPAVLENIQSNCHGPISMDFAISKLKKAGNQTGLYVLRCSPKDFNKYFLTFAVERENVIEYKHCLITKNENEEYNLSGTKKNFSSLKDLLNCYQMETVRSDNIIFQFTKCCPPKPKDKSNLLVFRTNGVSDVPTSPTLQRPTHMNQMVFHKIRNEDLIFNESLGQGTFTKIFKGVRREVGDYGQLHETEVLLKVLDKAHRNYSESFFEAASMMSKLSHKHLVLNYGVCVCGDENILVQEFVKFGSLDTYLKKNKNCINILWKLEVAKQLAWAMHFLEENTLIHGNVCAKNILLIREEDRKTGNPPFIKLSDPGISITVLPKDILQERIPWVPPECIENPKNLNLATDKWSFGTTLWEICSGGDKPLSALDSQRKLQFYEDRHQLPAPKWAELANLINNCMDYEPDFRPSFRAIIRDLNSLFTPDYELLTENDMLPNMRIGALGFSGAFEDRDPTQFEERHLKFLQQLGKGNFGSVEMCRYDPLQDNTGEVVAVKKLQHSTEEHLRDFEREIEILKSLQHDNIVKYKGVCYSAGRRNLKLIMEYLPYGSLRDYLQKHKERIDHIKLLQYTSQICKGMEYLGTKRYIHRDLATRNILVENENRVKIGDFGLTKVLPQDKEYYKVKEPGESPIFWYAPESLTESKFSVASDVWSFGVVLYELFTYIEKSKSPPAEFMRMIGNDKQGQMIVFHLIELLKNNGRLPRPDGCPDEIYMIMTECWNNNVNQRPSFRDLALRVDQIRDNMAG

[11] = biological target: T4, Histone deacetylase (Homo sapiens) (UniProt Q13547+O15379+Q9UBN7+Q92769+Q9UQL6+Q8WUI4+Q9BY41+Q96DB2+P56524+Q9UKV0+Q969S8); assay: Inhibition of HDAC in human HeLa nuclear extract at 10 uM using Boc-Lys(acetyl)-AMC as substrate preincubated for 5 mins followed by substrate addition and measured after 30 mins by fluorescence assay; assay type: cell-free
How it was run: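 HeLa nuclear extract mixed with compound and held at 37 °C for 5 min. Boc-Lys(acetyl)-AMC added and incubated 30 min at 37 °C. Quenched with developer containing trypsin and trichostatin A, then 20 min at 37 °C. Fluorescence read at ex 390/em 460 nm; inhibition calculated relative to control wells.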

[12] = biological target: Non-receptor tyrosine-protein kinase TYK2 (Homo sapiens, UniProt P29597); assay: Inhibition of recombinant human TYK2 using Ulight-CAGAGAIETDKEYYTVKD as substrate measured after 60 mins by LANCE assay
Chain of Non-receptor tyrosine-protein kinase TYK2 (P29597 whole entry): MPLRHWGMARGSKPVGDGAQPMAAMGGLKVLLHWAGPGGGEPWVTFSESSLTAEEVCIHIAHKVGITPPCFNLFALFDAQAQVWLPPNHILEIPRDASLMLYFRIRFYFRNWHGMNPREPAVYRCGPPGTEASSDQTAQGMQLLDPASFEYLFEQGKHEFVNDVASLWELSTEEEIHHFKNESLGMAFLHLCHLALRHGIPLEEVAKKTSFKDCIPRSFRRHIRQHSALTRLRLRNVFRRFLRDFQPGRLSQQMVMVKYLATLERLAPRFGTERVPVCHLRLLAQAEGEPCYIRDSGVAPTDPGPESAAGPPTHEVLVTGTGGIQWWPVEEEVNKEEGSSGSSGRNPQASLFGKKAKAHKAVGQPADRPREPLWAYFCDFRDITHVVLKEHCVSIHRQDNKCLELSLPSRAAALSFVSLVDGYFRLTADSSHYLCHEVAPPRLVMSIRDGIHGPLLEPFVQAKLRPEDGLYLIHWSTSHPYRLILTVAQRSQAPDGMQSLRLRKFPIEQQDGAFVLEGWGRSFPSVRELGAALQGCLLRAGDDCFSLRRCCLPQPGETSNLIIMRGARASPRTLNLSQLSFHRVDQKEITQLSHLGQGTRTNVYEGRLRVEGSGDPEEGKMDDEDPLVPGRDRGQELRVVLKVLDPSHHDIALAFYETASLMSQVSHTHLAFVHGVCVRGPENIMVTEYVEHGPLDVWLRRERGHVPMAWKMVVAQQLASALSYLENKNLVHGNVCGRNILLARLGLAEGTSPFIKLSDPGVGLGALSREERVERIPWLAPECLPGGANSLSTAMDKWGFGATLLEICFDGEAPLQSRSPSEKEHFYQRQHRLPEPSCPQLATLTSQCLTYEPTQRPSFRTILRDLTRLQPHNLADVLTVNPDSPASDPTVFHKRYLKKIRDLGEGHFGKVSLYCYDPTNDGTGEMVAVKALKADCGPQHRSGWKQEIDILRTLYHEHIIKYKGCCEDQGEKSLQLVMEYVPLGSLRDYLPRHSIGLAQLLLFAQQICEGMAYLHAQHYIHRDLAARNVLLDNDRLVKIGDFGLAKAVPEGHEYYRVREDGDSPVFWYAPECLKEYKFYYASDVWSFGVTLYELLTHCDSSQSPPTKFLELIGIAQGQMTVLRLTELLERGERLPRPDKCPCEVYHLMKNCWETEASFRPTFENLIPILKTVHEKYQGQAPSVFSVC
How it was run: (§1)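 Human recombinant JAK enzyme assays run by a contract lab. IC50 was taken from a non-linear curve fit, with all parameters allowed to float. Assays were run in replicate (n>2) and reported as mean ± SD.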

[13] = biological target: T5, Tyrosine-protein kinase JAK3 (Homo sapiens, UniProt P52333); assay: Inhibition of recombinant human JAK3 using Ulight-CAGAGAIETDKEYYTVKD as substrate measured after 60 mins by LANCE assay
T5 sequence (P52333 whole entry): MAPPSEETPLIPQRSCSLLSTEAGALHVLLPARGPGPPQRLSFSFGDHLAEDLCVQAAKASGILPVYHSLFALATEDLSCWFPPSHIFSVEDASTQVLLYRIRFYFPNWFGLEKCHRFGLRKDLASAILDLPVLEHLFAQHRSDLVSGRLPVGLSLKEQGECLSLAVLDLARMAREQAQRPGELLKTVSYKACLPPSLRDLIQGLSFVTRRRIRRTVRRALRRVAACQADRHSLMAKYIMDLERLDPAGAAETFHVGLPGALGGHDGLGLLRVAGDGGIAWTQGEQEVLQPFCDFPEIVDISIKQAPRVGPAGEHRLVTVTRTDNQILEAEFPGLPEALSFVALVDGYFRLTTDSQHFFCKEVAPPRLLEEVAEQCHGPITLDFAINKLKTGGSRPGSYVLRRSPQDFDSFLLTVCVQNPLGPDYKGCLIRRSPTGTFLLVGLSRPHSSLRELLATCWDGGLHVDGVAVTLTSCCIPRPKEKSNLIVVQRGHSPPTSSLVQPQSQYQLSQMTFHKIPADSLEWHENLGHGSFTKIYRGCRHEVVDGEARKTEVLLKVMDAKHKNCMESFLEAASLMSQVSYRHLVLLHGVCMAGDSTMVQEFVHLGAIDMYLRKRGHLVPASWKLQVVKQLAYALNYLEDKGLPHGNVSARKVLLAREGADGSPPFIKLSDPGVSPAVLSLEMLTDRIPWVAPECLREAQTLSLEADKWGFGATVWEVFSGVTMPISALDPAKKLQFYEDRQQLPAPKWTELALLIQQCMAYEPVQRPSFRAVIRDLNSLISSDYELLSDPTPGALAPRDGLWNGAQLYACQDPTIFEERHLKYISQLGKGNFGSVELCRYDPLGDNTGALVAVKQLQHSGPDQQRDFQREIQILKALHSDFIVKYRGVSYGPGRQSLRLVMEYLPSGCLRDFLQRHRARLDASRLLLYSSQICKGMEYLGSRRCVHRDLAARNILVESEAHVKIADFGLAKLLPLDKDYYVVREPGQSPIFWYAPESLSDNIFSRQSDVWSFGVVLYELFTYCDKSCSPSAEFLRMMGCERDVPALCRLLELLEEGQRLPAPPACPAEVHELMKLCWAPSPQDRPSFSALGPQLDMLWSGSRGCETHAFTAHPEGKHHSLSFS

[14] = biological target: T4, Histone deacetylase (Homo sapiens); assay: Potency index, ratio of SAHA IC50 to test compound IC50 for inhibition of HDAC in human HeLa cell nuclear extract; assay type: cell-based
How it was run: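 HeLa cell nuclear extract was incubated with serial concentrations of compound for 5 min at 37 °C. Boc-Lys(acetyl)-AMC substrate was added for 30 min at 37 °C, then developer containing trypsin and TSA for 20 min. Fluorescence was read at ex 390/em 460 nm against control wells.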

[15] = biological target: Tyrosine-protein kinase JAK1 (Homo sapiens, UniProt P23458); assay: Inhibition of recombinant human JAK1 using Ulight-CAGAGAIETDKEYYTVKD as substrate measured after 60 mins by LANCE assay; how it was run: as §1
Chain of Tyrosine-protein kinase JAK1 (P23458 whole entry): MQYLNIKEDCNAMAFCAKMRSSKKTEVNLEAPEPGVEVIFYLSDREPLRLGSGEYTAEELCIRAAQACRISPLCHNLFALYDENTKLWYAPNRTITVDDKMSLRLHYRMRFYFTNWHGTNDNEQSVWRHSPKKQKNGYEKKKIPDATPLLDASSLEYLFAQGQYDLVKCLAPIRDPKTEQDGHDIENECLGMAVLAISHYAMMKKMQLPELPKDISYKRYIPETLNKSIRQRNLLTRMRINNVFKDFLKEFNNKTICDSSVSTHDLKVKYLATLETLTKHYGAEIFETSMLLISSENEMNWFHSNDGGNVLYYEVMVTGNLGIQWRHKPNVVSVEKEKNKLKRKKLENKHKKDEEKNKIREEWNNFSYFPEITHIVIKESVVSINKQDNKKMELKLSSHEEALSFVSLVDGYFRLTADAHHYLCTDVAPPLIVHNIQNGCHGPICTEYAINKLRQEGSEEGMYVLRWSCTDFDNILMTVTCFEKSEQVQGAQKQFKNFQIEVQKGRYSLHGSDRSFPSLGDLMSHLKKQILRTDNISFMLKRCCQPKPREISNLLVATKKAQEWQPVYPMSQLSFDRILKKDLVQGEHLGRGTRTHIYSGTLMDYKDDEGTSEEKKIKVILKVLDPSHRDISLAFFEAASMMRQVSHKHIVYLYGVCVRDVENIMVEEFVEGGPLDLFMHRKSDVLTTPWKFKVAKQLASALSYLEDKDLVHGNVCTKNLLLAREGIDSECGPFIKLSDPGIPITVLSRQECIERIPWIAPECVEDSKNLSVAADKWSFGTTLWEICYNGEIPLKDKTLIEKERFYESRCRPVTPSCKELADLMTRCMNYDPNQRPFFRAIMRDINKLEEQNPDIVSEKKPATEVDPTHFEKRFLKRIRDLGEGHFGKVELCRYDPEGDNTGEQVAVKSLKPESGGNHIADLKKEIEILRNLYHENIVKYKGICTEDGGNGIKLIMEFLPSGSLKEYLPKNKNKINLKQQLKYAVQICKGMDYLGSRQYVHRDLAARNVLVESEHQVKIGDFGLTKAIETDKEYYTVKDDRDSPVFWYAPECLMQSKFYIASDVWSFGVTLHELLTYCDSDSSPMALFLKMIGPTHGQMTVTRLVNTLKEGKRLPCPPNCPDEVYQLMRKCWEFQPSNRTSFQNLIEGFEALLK

| SMILES | IC50 [1] [nM] | inhibition [2] | IC50 [3] [nM] | IC50 [4] [nM] | IC50 [5] [nM] | IC50 [6] [nM] | IC50 [8] [nM] | IC50 [9] [nM] | IC50 [10] [nM] | inhibition [11] | IC50 [12] [nM] | IC50 [13] [nM] | Ratio IC50 [14] | IC50 [15] [nM] | IC50 [7] [nM] |
| --- | --- | --- | --- | --- | --- | --- | --- | --- | --- | --- | --- | --- | --- | --- | --- |
| CNc1nc(Nc2cnn(CCCCCCC(=O)NO)c2)ncc1Cl | 15 | Active | 70 | 4070 | 190 | 590 | 29 | 110 | 36 | – | – | – | – | – | 100 |
| O=C(CCCCCCn1cc(Nc2ncc(Cl)c(Nc3ccc(Cl)cc3)n2)cn1)NO | 2 | – | 100 | – | – | 320 | – | 120 | 14 | – | 94 | 7.6 | > 50 | 10 | 120 |
| COc1ccc(Nc2nc(Nc3cnn(CCCCCCC(=O)NO)c3)ncc2Cl)cc1 | 3 | – | 130 | – | – | 620 | – | 170 | 10 | – | – | – | > 50 | – | 210 |

The next lines start with results.

| IC50 [1] [nM] | inhibition [2] | IC50 [3] [nM] | IC50 [4] [nM] | IC50 [5] [nM] | IC50 [6] [nM] | IC50 [8] [nM] | IC50 [9] [nM] | IC50 [10] [nM] | inhibition [11] | IC50 [12] [nM] | IC50 [13] [nM] | Ratio IC50 [14] | IC50 [15] [nM] | SMILES | IC50 [7] [nM] |
| --- | --- | --- | --- | --- | --- | --- | --- | --- | --- | --- | --- | --- | --- | --- | --- |
| – | – | – | – | – | – | – | – | – | inactive | – | – | – | – | Clc1cccc(Nc2nc(Nc3cn[nH]c3)ncc2Cl)c1 | – |
| 3 | – | 120 | – | – | 500 | – | 220 | 15 | – | – | – | > 50 | – | O=C(CCCCCCn1cc(Nc2ncc(Cl)c(Nc3ccc(F)cc3)n2)cn1)NO | 210 |
